Holding throughout (assay type): functional, organism-based
For experiment [1], the system named is Human immunodeficiency virus 1. Kind of experiment: Antiviral activity against HIV 1 3B infected in MT-4 cells assessed as inhibition of virus-induced cytopathic effect by MTT assay. The note with it: Human immunodeficiency virus 1, 3B, MT4. In a few lines: (§1)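 MT-4 cells (RPMI 1640, 10% heat-inactivated FCS, 2 mM L-glutamine, 37°C, 5% CO2) infected with 100 to 300 CCID50 of virus, titrated on MT-4 cells. Fivefold serial drug dilutions were present during infection. Protection from viral CPE was read by MTT reduction to formazan, measured spectrophotometrically. IC50 is the concentration giving 50% protection.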

For experiment [2], the system named is Human immunodeficiency virus 1. Kind of experiment: Antiviral activity against HIV 1 RIN harboring integrase gene infected in MT-4 cells assessed as inhibition of virus-induced cytopathic effect by MTT assay after 20 passages selected in presence of compound. The conditions noted are these: Human immunodeficiency virus 1, RIN, MT4.
Experiment [3] concerns Human immunodeficiency virus 1. Nature of the experiment: Antiviral activity against HIV 1 RIN HIV 1 RIN harboring integrase gene infected in MT-4 cells assessed as inhibition of virus-induced cytopathic effect by MTT assay after 60 passages selected in presence of compound. The note with it: Human immunodeficiency virus 1, RIN, MT4. In a few lines:
as §1

Experiment [4] has as its system Human immunodeficiency virus 1. Kind of experiment: Antiviral activity against HIV 1 RIN HIV 1 RIN harboring integrase gene infected in MT-4 cells assessed as inhibition of virus-induced cytopathic effect by MTT assay after 40 passages selected in presence of compound. The note with it: Human immunodeficiency virus 1, RIN, MT4. In short, it runs like this:
as §1

In experiment [5] the test system is Human immunodeficiency virus 1. Kind of experiment: Antiviral activity against HIV 1 NL4.3 integrase S230N mutant infected in human MT-4 cells assessed as inhibition of virus-induced cytopathic effect by MTT assay. The conditions noted are these: Human immunodeficiency virus 1, NL4.3, MT4. In short, it runs like this:
as §1

The subject of experiment [6] is Human immunodeficiency virus 1. Kind of experiment: Antiviral activity against HIV 1 3B harboring integrase E92Q S230N double mutant infected in MT-4 cells assessed as inhibition of virus-induced cytopathic effect by MTT assay selected after 20 passages in presence of compound. The conditions noted are these: Human immunodeficiency virus 1, 3B, MT4. In a few lines: as §1

Experiment [7] relates to Human immunodeficiency virus 1. Nature of the experiment: Antiviral activity against HIV 1 NL4.3 integrase E92Q mutant infected in human MT-4 cells assessed as inhibition of virus-induced cytopathic effect by MTT assay. The conditions noted are these: Human immunodeficiency virus 1, NL4.3, MT4. In short, it runs like this: as §1
Experiment [8] relates to Human immunodeficiency virus 1. Kind of experiment: Antiviral activity against HIV 1 NL4.3 assessed as inhibition of virus-induced cytopathic effect by MTT assay. The conditions noted are these: Human immunodeficiency virus 1, NL4.3. In short, it runs like this:
as §1

Experiment [9] deals with Human immunodeficiency virus 1. Nature of the experiment: Antiviral activity against HIV 1 NL4.3 harboring integrase L74M mutant infected in human MT-4 cells assessed as inhibition of virus-induced cytopathic effect by MTT assay. The note with it: Human immunodeficiency virus 1, NL4.3, MT4. In a few lines: as §1
Experiment [10] deals with Human immunodeficiency virus 1. Nature of the experiment: Antiviral activity against HIV 1 3B harboring integrase E92Q, S230N and L34M triple mutant infected in MT-4 cells assessed as inhibition of virus-induced cytopathic effect by MTT assay selected after 60 passages in presence of compound. The note with it: Human immunodeficiency virus 1, 3B, MT4. In short, it runs like this: as §1

The subject of experiment [11] is Human immunodeficiency virus 1. Nature of the experiment: Antiviral activity against HIV 1 RIN harboring integrase gene infected in MT-4 cells assessed as inhibition of virus-induced cytopathic effect by MTT assay. The note with it: Human immunodeficiency virus 1, RIN, MT4. In short, it runs like this:
as §1

Experiment [12] deals with Human immunodeficiency virus 1. Kind of experiment: Antiviral activity against HIV 1 3B harboring integrase L34M mutant infected in MT-4 cells assessed as inhibition of virus-induced cytopathic effect by MTT assay selected after 40 passages in presence of compound. The conditions noted are these: Human immunodeficiency virus 1, 3B, MT4. In short, it runs like this: as §1

In experiment [13] the test system is Human immunodeficiency virus 1. Kind of experiment: Antiviral activity against HIV 1 3B infected in MT-4 cells assessed as inhibition of virus-induced cytopathic effect by MTT assay selected after 50 passages in presence of compound. The conditions noted are these: Human immunodeficiency virus 1, 3B, MT4. In a few lines:
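Selected strains came from serial passage of HIV-1(IIIB) in MT-4 cells, started at MOI 0.01 with drug at 0.005 µM. Cultures were checked for CPE every 3 to 4 days. Supernatant from CPE-positive cultures went onto fresh cells at equal or higher drug concentration; cultures without breakthrough were subcultured at the same concentration. Susceptibility was tested by the MT-4/MTT CPE assay.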

pEC50, pIC50: −log10 of the molar value.

Consider `Cc1cn([C@H]2C[C@H](N=[N+]=[N-])[C@@H](CO)O2)c(=O)[nH]c1=O` [ZIDOVUDINE], for which the pEC50 in experiment [1] was 7.74; in experiment [2] it was 7.66; in [3] it was 7.66; in experiment [4], 7.66; in experiment [5], 8.22; in experiment [6], 7.74. The pEC50 in experiment [7] is 8.15; in experiment [8], 8.15; in [9], 8.30; in experiment [10], 8.15; in [11], 7.74; in [12], 8.40.

For `Cc1ccnc2c1NC(=O)c1cccnc1N2C1CC1` [NEVIRAPINE], the pEC50 in experiment [1] is 6.34; in experiment [3], 6.82; in experiment [4], 6.82; in experiment [6], 6.42; in [10] it was 6.51; in experiment [11], 6.77. Moreover, the negative-log EC50 (pEC50) in experiment [12] is 6.46.

In the case of `c1cc(CN2CCCNCCNCCCNCC2)ccc1CN1CCCNCCNCCCNCC1` [PLERIXAFOR], the pEC50 was 7.47 in experiment [1]; 8.10 in [2]; 8.10 in experiment [3]; 8.10 in experiment [4]; 7.31 in experiment [6]; 7.25 in [10]. Also, the values for the pEC50 in experiment [11] and in experiment [12] were 7.85 and 7.55, respectively.

For `CC(C)c1nc(CN(C)C(=O)N[C@H](C(=O)N[C@@H](Cc2ccccc2)C[C@H](O)[C@H](Cc2ccccc2)NC(=O)OCc2cncs2)C(C)C)cs1` [RITONAVIR], the pEC50 in experiment [1] is 7.26; in experiment [2], 7.41; in [3], 7.39; in experiment [4], 7.38; in experiment [5], 7.05; in experiment [6], 7.16. Besides, the pEC50 is 7.24 in experiment [7]; 6.89 in [8]; 7.22 in [9]; 7.22 in [10]; 7.37 in [11]; 7.16 in experiment [12].

`O=C(NCc1ccc(F)cc1)c1nc(N2CCCCS2(=O)=O)c2cccnc2c1O`: the pEC50 in experiment [1] was 8.30; in [2], 7.74; in [3], 6.72; in [4], 7.19; in experiment [5] it was 8.15; in experiment [6] it was 6.96. Also, the pEC50 in experiment [7] is 7.14; in [8], 8.40; in experiment [9] it was 8.40; in [10], 6.26; in experiment [11] it was 8.40; in experiment [12] it was 6.77. The pIC50 in experiment [13] is 5.96.

As for `COc1cc2c(cc1Cc1cccc(Cl)c1F)c(=O)c(C(=O)O)cn2[C@H](CO)C(C)C`, the pEC50 is 9.00 in [1]; 7.82 in [2]; 7.23 in [3]; 7.74 in experiment [4]; 9.05 in experiment [5]; 7.48 in experiment [6]. In addition, the pEC50 in experiment [7] is 7.92; in experiment [8], 9.15; in experiment [9], 9.22; in experiment [10], 7.11; in experiment [11], 9.15; in experiment [12] it was 7.30.

As for `COc1cccc2c1c(C(=O)/C=C(\O)C(=O)O)cn2Cc1ccc(F)cc1`, the pEC50 in [1] is 6.41; in experiment [2], 6.28; in [3], 5.58; in experiment [4], 5.97; in experiment [5], 6.31; in experiment [6], 5.72. For the same molecule, the pEC50 is 6.18 in [7]; 6.25 in experiment [8]; 6.49 in [9]; 5.44 in experiment [10]; 6.36 in experiment [11]; 5.73 in experiment [12].

Regarding `Cc1nnc(C(=O)NC(C)(C)c2nc(C(=O)NCc3ccc(F)cc3)c(O)c(=O)n2C)o1`, the negative logarithm of the EC50 (pEC50) in experiment [2] was 8.00; in experiment [3], 7.17; in experiment [4], 7.60; in experiment [5] it was 8.05; in experiment [7], 7.82; in experiment [8] it was 8.30. Moreover, the negative logarithm of the EC50 (pEC50) in experiment [9] was 8.15; in experiment [11] it was 8.22.

Values taken from ChEMBL document CHEMBL1255362, “Mutations in human immunodeficiency virus type 1 integrase confer resistance to the naphthyridine L-870,810 and cross-resistance to the clinical trial drug GS-9137” (Antimicrob Agents Chemother, 2008).
